{
  "source": "paper PMC4216208",
  "about": "(Journal of Medicinal Chemistry, 2014)",
  "key": {"[1]": {"test_system": "O. volvulus L3 larvae", "conditions": "100 μM; cited from earlier work"}, "[2]": {"test_system": "HEK 293T/17 cells", "assay": "Mitochondrial-uncoupling assay", "format": "cell-based, human", "conditions": "50 μM compound, TMRE staining", "how_it_was_run": "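HEK 293T/17 cells were trypsinised and suspended at 1−2 × 10^6 cells/mL in DMEM with 10% FBS, then given test compound (50 μM) or DMSO for 30 min at 37 °C. TMRE (~450 nM final) was added for 30 min in the dark at 37 °C. Cells were washed twice in 0.2% BSA/PBS, resuspended, and read by plate fluorescence (em 575 nm). Unstained and DMSO controls were included; mean ± sd, n = 3.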"}, "[3]": {"test_system": "C. elegans", "assay": "Bioaccumulation in C. elegans", "format": "in vitro ADME, Caenorhabditis elegans", "conditions": "late-stage L4 worms, 10 μM (2 nmol/mg worm), 6 h, LC-MS of homogenates", "how_it_was_run": "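Synchronised C. elegans grown to late L4 on E. coli OP50 at 25 °C for 40 h, water-washed, and suspended in M9 at ~5−10 worms/μL. Dosed at 10 μM final (~2 nmol/mg worm) from DMSO stock, 6 or 12 h at rt. Washed in 0.1% SDS then water, frozen, lyophilised, weighed, extracted into cold MeOH/MeCN with internal standard. Quantified by LC-ESI-MS against blank-worm calibration; mean ± sd, n = 3.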"}, "[4]": {"test_system": "C. elegans", "assay": "Metabolism of closantel in C. elegans", "format": "in vitro ADME, Caenorhabditis elegans"}},
  "data": [
    {"smiles": "Cc1cc(C(C#N)c2ccc(Cl)cc2)c(Cl)cc1NC(=O)c1cc(I)cc(I)c1O", "note": "(centres unmarked) [Compound 1, closantel]", "values": [
      {"measurement": "effect on molting of O. volvulus L3 to L4 larvae", "setting": "[1]", "result": "inhibit the molting"},
      {"measurement": "mitochondrial-uncoupling (protonophoric) activity", "setting": "[2]", "result": "mitochondrial-uncoupling activity"},
      {"measurement": "accumulation in C. elegans (in words)", "setting": "[3]", "result": "accumulated in C. elegans"},
      {"measurement": "sulfation, glycosylation and glucuronidation of the salicylate moiety in C. elegans homogenates", "setting": "[4]", "result": "not observed"},
      {"measurement": "primary metabolic pathway in C. elegans", "setting": "[4]; minor pathway, forms two monoiodoclosantel isomers", "result": "reductive deiodination"}
    ]}
  ]
}
